From ChEMBL document CHEMBL4513216, “Probing the Open Global Health Chemical Diversity Library for Multistage-Active Starting Points for Next-Generation Antimalarials” (ACS Infect Dis, 2020)

Assay: Toxicity liver stage against HepG2, at 10uM
Format: cell-based
Design: test concentration 10 uM, cell line HepG2-A16-CD81EGFP
Conditions: human, HepG2-A16-CD81EGFP cells; read-out: INHIBITION
Method in brief: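 Uninfected HepG2-A16-CD81EGFP cells, 3 × 10^3 per well, 1536-well, plated on prespotted compound at 10 μM final, parasite-free screening media added to match infected plates; puromycin 10 μM positive, DMSO 0.5% negative; run in parallel with 48 h PbLuc assay at 37 °C, 5% CO2; viability by CellTiter-Glo luminescence, normalized to controls.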

| SMILES | cytotoxicity at 10 µM [%] |
| --- | --- |
| C[C@@H]1CN(CC(=O)NCc2ccccn2)C[C@]1(C)O | -5.68 |
| CCN(c1ccccc1C(=O)O)S(=O)(=O)c1cccc2cccnc12 | 1.28 |
| CN(C)C(=O)N1CCN(CCn2nc3ccccn3c2=O)CC1 | 0.562 |
| CCSCCNc1nc2c(s1)c(C)nn2C | -0.145 |
| CC(C)(C)NS(=O)(=O)c1ccccc1CNCc1cccc(O)c1 | -7.43 |
| O=C(CCc1ccccc1Br)N1CC(S(=O)(=O)C2CCCCC2)C1 | -1.36 |
| CN1C[C@H](O)[C@]2(CCN(Cc3ccc(F)c(F)c3)C2)S1(=O)=O | -1.42 |
| CC(C)(C)c1nnc(CN2CCCC(c3cc(C(N)=O)[nH]n3)C2)o1 (stereo not given) | -7.89 |
| CCC1(CC)Cc2ccccc2-c2nc(NCCCO)[nH]c(=O)c21 | 10.2 |
| CC(C)(C)n1cc(C(=O)NCCN2CCOCC2)c2cccnc21 | 2.14 |
| COc1ccccc1N1CCC(CNCc2cccc(O)c2)C1 (stereo not given) | -9.04 |
| O=S(=O)(NC1CCCOC1)c1ccc(C(F)(F)F)nc1 (stereo not given) | -1.38 |
| CCOC(=O)N1CCC(OC)c2ccccc2N(C)C(=O)C1 (stereo not given) | 7.58 |
| CC(NC(=O)c1cccs1)C(=O)NS(=O)(=O)Cc1ccc(C#N)cc1 (stereo not given) | 5.29 |
| N[C@@H](C(=O)N1CCN(c2ccccc2Cl)C(=O)C1)c1ccccc1 | -0.823 |
| CN(CCO)Cc1nnc(C2CCN(C(=O)c3cccnc3)CC2)n1C | 11.4 |
| CNc1nc2ncc(Cl)cc2cc1C#N | 5.05 |
| COc1ccc2c(c1)CCCN(C(C)C(=O)NC(C)C)C2 (stereo not given) | 9.56 |
| Cc1nc[nH]c1-c1nccn1CCN1CCCOC1=O | -2.32 |
| CC(Cc1c(F)cccc1F)NC(=O)CSCC(N)=O (stereo not given) | -6.37 |
| Cc1csc(N2CCN(C(=O)C(C(C)C)n3cncn3)CC2)n1 (stereo not given) | -13.1 |
| CCCn1ncc(-c2ccnc(NC3CC(C)(C)NC(C)(C)C3)n2)c1C | 4.84 |

| SMILES | cytotoxicity at 10 µM [%] |
| --- | --- |
| Cc1nc(C2CN(C)CCO2)cc(N2CCC(C(N)=O)CC2)n1 (stereo not given) | -22.8 |
| CCCS(=O)(=O)N1CC[C@@H]2[C@@H]1CC(=O)N2Cc1csc(C)n1 | -134 |
| CCSc1ncc(CN2CCN(c3nc(C)ncc3C)CC2)cn1 | 27.3 |
| CN(Cc1nccs1)c1nccc(N2CCN[C@H]3CS(=O)(=O)C[C@H]32)n1 | -5 |
| Cc1nc2ccc(C(=O)N3CCn4c(nnc4C4CC4)C3)cc2nc1C | -3.22 |
| COCCC(=O)N(Cc1cccnc1)CC1CCN(C2CCCC2)CC1 | -5 |
| Cc1cc(C2CCCN2C(=O)NCc2cccnc2OC(C)C)on1 (stereo not given) | -9.63 |
| O=C(NCC1(O)COCCN(Cc2cccc(O)c2)C1)c1cscn1 (stereo not given) | -2.28 |
| Cc1noc(C)c1-c1n[nH]c2c1CN(S(=O)(=O)c1cccs1)CC2 | -12.1 |
| Cc1cc(OC(F)F)c(C(=O)N2CCN(C3CC3)CC2)s1 | 9.05 |
| Cc1ccc(CNC(=O)NCCCO)cc1 | -16.2 |
| c1cncc(OCC2CN(Cc3nccs3)Cc3nccn3C2)c1 (stereo not given) | 6.9 |
| CCN(Cc1nc(C2CC2)no1)Cc1ccc(C#N)cc1F | 3.82 |
| CCCS(=O)(=O)CC(=O)Nc1ccsc1 | -5.61 |
| O=C(NCC1CC2(CO1)CN(c1ncccn1)C2)C1CCC1 (stereo not given) | -107 |
| CCC(=O)CNC(=O)CCn1nc2ccccn2c1=O | 9.5 |
| COCCn1/c(=N\C(=O)CN(C)S(C)(=O)=O)sc2cc(OC)ccc21 | -7.93 |
| COc1cccc(CN2CCC(c3nn(CCN)c4nccnc34)C2)c1 (stereo not given) | -24.7 |
| Cc1cccc(N2CCCC2c2nc(C)ncc2CN(C)C)n1 (stereo not given) | -2.17 |
| Cc1n[nH]c(C)c1CN1CCC(c2cc(C(C)C)n[nH]2)CC1 | -6.88 |
| COCCN1CCC(CNC(=O)Nc2ccc(SC(F)(F)F)cc2)C1 (stereo not given) | -11.6 |
| Cn1cc(CN2CCCC3(COCCN(Cc4c[nH]nn4)C3)C2)cn1 (stereo not given) | -0.501 |

| SMILES | cytotoxicity at 10 µM [%] |
| --- | --- |
| CSc1ccc(NC(=O)Cn2cc(NC(C)=O)cn2)cc1 | 0.753 |
| CC(=O)c1cn(CC(=O)N2CCC3(CC2)OCCO3)c2ccccc12 | 0.436 |
| CN(CC(C)(CO)CO)C(=O)Nc1cc(F)cc(F)c1 | 0.669 |
| CCn1c(CN(C)C)nnc1C1CCN(Cc2ccc(C)s2)CC1 | 7.01 |
| CCS(=O)(=O)NCC1Cn2nnc(-c3cccc(C)c3)c2CO1 (stereo not given) | -120 |
| C[C@@H]1CN(C(=O)Cc2ccsc2)C[C@]12CCN(CCN(C)C)C2=O | -1.1 |
| COC(=O)c1ccc(S(=O)(=O)NCC(O)c2sccc2C)cc1 (stereo not given) | 2.16 |
| CC1CCN(C(=O)[C@@H]2C[C@@H]3CCN(Cc4nccs4)C[C@H]3O2)CC1 | -107 |
| COCCN(C)[C@@H]1c2ccccc2C2(CCNCC2)[C@H]1O | -4.61 |
| CCCn1nccc1-c1cc(C2CCN(S(C)(=O)=O)CC2)nc(C)n1 | -10.7 |
| Cn1cnc2c1CCN(CC(O)c1ccc(S(C)(=O)=O)cc1)C2 (stereo not given) | -3.3 |
| CCCN1CCN(CC(O)c2ccc(OC(F)(F)F)cc2)CC1 (stereo not given) | -20.5 |
| CCCNC(=O)C(C)n1cc(Br)cn1 (stereo not given) | -19.7 |
| CCOc1ncccc1C(=O)NCCN(CC)C1CC1 | 4.4 |
| CN(Cc1ccco1)c1ccc(-c2nccn2C)nn1 | -0.447 |
| CN(CCOc1ccc(Br)cc1)Cc1cscn1 | 5.25 |
| CN1C(=O)C(c2cccnc2)CC12CCN(C(=O)c1ccc[nH]1)CC2 (stereo not given) | -0.19 |
| Cc1ccc(CC(=O)N2CCC(c3nnc4n3CCC4)CC2)cc1 | 4.78 |
| CNC(=O)NCC1CCC2(CCN(C(=O)c3ccccn3)CC2)CO1 (stereo not given) | -102 |
| O=S(=O)(C1CC1)N1CCOC2(CCCN(Cc3ccccn3)C2)C1 (stereo not given) | -0.78 |
| Cc1noc(C)c1-c1cncc(C2CCCN2Cc2cncnc2)n1 (stereo not given) | 5.25 |
| COc1ccccc1CCN(C)C(=O)NC(C)c1nncn1C (stereo not given) | -1.88 |

| SMILES | cytotoxicity at 10 µM [%] |
| --- | --- |
| COCCO[C@@H]1CCN(C(=O)c2ccnnc2)[C@H]1Cc1cnn(C)c1 | 7.6 |
| Cc1cc(C)n(-c2cncc(N3CCN(C(=O)CN(C)C)CC3)n2)n1 | -2.09 |
| CC(C)C(C)(C#N)NC(=O)Cn1cc(-c2ccccc2)cn1 (stereo not given) | 8.34 |
| Cc1cc(N2CCC(N(C)C(=O)Nc3ccccc3)CC2)nc(C)n1 | -19.4 |
| CC1CCCN(CCNC(=O)c2ccn(-c3cccc(F)c3)n2)C1 (stereo not given) | -3.25 |
| O=S(=O)(N1CCOCC1)N1CCCCC1CCn1cccn1 (stereo not given) | -0.302 |
| CC(C)(C)c1cc(NC(=O)CN2CCn3c(nnc3C3CC3)C2)on1 | -4.1 |
| O=C(NC[C@H]1OC[C@@H]2CCN(Cc3ccco3)C[C@@H]21)c1ccsc1 | -18.3 |
| Cc1cc(CNC(=O)NC(C)(CO)C2CC2)c(C)s1 (stereo not given) | 3.46 |
| CC(CN1CCCC1=O)NC(=O)c1ccc(C(F)(F)F)[nH]c1=O (stereo not given) | -4.48 |
| Cc1cc(C)c(Cn2cncn2)cc1CN1CC[C@@H]2CC[C@H](C1)N2 | -3.96 |
| CC(C)(CO)Nc1c(NCc2ccncc2)c(=O)c1=O | -3.97 |
| Cn1cnc2c1CCN(CC(=O)N(Cc1ccccc1F)C1CC1)C2 | 4.91 |
| CN(C)C(=O)N1CC2(CCOCC2)c2cc(NC(=O)CCO)ccc21 | -6.13 |
| COc1cccc(C(=O)C2CCCN(c3nccc(N)n3)C2)c1 (stereo not given) | -1.82 |
| CC(C)OCCOCc1cccc(NC(=O)NCc2cnn(C)c2)c1 | -1.11 |
| COCC(=O)N1Cc2nccn2CC(CN(C)Cc2cccnc2)C1 (stereo not given) | -76.2 |
| Cc1noc(C)c1CN1C[C@@H](C(=O)O)[C@H](C(C)C)C1 | 3.51 |
| COCCn1cc(NC(=O)NC(C)Cc2c(F)cccc2F)cn1 (stereo not given) | -4.5 |
| N#CC1(NC(=O)c2cc(Cl)c3c(c2)OCCCO3)CCC1 | -8.42 |
| O=C(CC1CCCC1)N1CCCC(c2n[nH]c3nccnc23)C1 (stereo not given) | -2.6 |
| COc1cccc2ccc(N3CCC(O)(C(=O)O)CC3)nc12 | 3.13 |

| SMILES | cytotoxicity at 10 µM [%] |
| --- | --- |
| Cc1nc(C)c(CC(=O)N2CCC(c3ccn4nccc4n3)CC2)s1 | -0.743 |
| Cc1cc(C(=O)NCc2ccc(N3CCCC(C(N)=O)C3)cc2)[nH]n1 (stereo not given) | 4.23 |
| COCCN(C)CCN1CC2(CCN(C3CCOC3)CC2)OC1=O (stereo not given) | 4.63 |
| CC(C)n1[nH]c(=O)c2c1NC(=O)CC2c1cccc(Br)c1 (stereo not given) | 5.28 |
| CCN1CCN(C)C2(CCN(Cc3cccc(C)n3)CC2)C1=O | 2 |
| Cn1cc(CN2CCC3(CC2)NC(=O)CC3c2ccncc2)cn1 (stereo not given) | -2.1 |
| O=C(NC1CCCC1)[C@@H]1C[C@@H]2CCN(Cc3ccoc3)C[C@H]2O1 | -110 |
| COc1ccc(Cl)cc1CN(CC(N)=O)C(C)C | 1.49 |
| CN1CCCC(N(C)C(=O)c2ccc(NC(=O)c3cc[nH]n3)cc2)C1 (stereo not given) | 0.624 |
| CC(C)NC(=O)[C@@H]1C[C@@H](N)CN1C(=O)CCSCc1ccc(F)cc1 | -3.43 |
| COCc1nc(C2CC2)nn1-c1cc(Cl)ccc1OC | -10.2 |
| CCc1nc(C2CCCN2C(=O)c2ncoc2CC)no1 (stereo not given) | -12.8 |
| CN(Cc1cccc(O)c1)CC1CCCN(CCc2ccc(Cl)cc2)C1 (stereo not given) | 6.22 |
| c1ccc(-c2noc(CCCN3CCCC3Cn3cccn3)n2)cc1 (stereo not given) | -13 |
| CN(Cc1ccc2c(c1)OCCO2)C(=O)Cn1cccnc1=O | 3.01 |
| Cc1cn2nc(N3CCCN(Cc4noc(C)n4)CC3)sc2n1 | 0.529 |
| Cc1cc(C)n(CC2CN(Cc3ccc4c(c3)OCCO4)CCO2)n1 (stereo not given) | -22.3 |
| CCOCc1ncn2c1CN(C(=O)Nc1ccc(CC)cc1)CC2 | 5.96 |
| CC(C)c1nnc(CN2CCN(CC(O)c3ccccc3)CC2)o1 (stereo not given) | -7.03 |
| Cc1ccoc1C1=NNC(=CN2CCOC(Cn3cccn3)C2)O1 (stereo not given) | -7.69 |
| Nc1nccnc1C1CN(C(=O)c2cnccn2)CCO1 (stereo not given) | -9.17 |
| CCS(=O)(=O)CCN1CCC(N(C)Cc2ncc(C)o2)C1 (stereo not given) | 1.75 |
